ChEMBL document CHEMBL4392831, “Discovery of a novel class of potent and selective tetrahydroindazole-based sigma-1 receptor ligands” (Bioorg Med Chem, 2019)

Key:
[1] = Displacement of [3H]-DTG from sigma2 receptor in guinea pig brain membranes after 120 mins in presence of sigma1 […] (+)-SKF10047 by microbeta scintillation counting method; type: cell membranes, Cavia porcellus
[2] = biological target: T1, Sigma non-opioid intracellular receptor 1 (Homo sapiens, UniProt Q99720); assay: Displacement of [3H]-(+)-pentazocine from sigma1 receptor (unknown origin) expressed in HEK293 cell membranes after 120 mins by microbeta scintillation counting method
T1 sequence (Q99720 whole entry): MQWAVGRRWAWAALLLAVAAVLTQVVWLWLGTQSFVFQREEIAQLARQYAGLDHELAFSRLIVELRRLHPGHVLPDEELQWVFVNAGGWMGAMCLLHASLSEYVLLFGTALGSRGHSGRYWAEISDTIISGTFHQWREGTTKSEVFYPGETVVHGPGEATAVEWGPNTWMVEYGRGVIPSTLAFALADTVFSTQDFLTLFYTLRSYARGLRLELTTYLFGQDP
Procedure, shortened: (§1)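 Radioligand binding run by an external screening program; sigma-1 tracer [3H]-pentazocine, sigma-2 tracer [3H]-DTG. Each compound first tested at a single 10 μM concentration. Those giving >50% inhibition were then titrated over a dose range to derive pKi.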

[3] = biological target: Sigma intracellular receptor 2 (Homo sapiens, UniProt Q5BJF2); assay: Displacement of [3H]-DTG from sigma2 receptor (unknown origin) after 120 mins in presence of sigma1 […] (+)-SKF10047 by microbeta scintillation counting method; procedure, shortened: as §1
Sigma intracellular receptor 2, sequence (Q5BJF2 whole entry): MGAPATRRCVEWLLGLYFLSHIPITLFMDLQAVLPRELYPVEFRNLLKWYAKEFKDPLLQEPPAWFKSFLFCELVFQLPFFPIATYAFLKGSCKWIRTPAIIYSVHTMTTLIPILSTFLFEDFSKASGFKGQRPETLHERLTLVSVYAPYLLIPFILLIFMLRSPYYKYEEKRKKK

[4] = Stability in mouse liver microsomes assessed as parent compound remaining at 10 uM in presence of NADPH incubated for 60 mins at 37 degC by UPLC/MS analysis; type: ADME, Microsome; conditions: 1 h
Procedure, shortened: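 Mouse liver microsomes at 0.4 mg/mL with NADPH cofactor in phosphate buffer (0.5 M), compound at 10 μM, verapamil control. T0 sample quenched at once; others shaken 60 min at 37 °C, then stopped with 2 volumes ice-cold acetonitrile. After centrifugation, parent quantified by UPLC/MS in SRM mode. % remaining = (conc at 60 min / conc at 0 min) ×100. Duplicate runs, mean reported.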

[5] = Thermodynamic solubility in pH 7.4 PBS buffer incubated for 16 hrs by UV-absorption spectroscopy; type: physicochemical; conditions: pH 7.4, 16 h
Procedure, shortened: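 A standard curve per compound was built from UV absorbance of acetonitrile dilutions (500 to 0.9 μM, DMSO held at 0.5%) made from DMSO stock. For the sample, 1 mg compound in 1 mL PBS pH 7.4 was stirred at 500 rpm for 16 h at room temperature, then equilibrated 30 min and passed through a 0.2 μm filter. Filtrate UV absorbance was read on a plate reader and solubility extrapolated from the curve.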

Homo sapiens = species on record: Homo sapiens; assay: Selectivity for sigma1 receptor (unknown origin) over sigma2 receptor (unknown origin)
[6] = biological target: T1, Sigma non-opioid intracellular receptor 1; assay: Displacement of [3H]-(+)-pentazocine from recombinant human sigma1 receptor expressed in HEK293 cell membranes after 120 mins by microbeta scintillation counting method

| Structure (SMILES) | Ki [2] | Ki ([3]; read-out: pKi (converted)) | also measured |
| --- | --- | --- | --- |
| Cc1ccccc1NC(=N)Nc1ccccc1C [DITOLYLGUANIDINE] | – | – | Ki [1]: 0.0284 µM |
| CC(C)=CCN1CC[C@]2(C)c3cc(O)ccc3C[C@H]1[C@H]2C [(+)-PENTAZOCINE] | – | – | Ki [1]: 1.54 µM |
| O=C(c1nn(-c2ccccc2)c2c1CC(NCCc1ccc3c(c1)OCO3)CC2)N1CCCCC1 (stereo unspecified) | 0.501 µM | 0.316 µM | – |
| O=C(c1nn(Cc2ccccc2)c2c1CC(NCc1ccc(F)cc1)CC2)N1CCCCC1 (stereo unspecified) | 0.251 µM | – | – |
| O=C(c1nn(-c2ccccc2)c2c1CC(NCCc1ccc(C(F)(F)F)cc1)CC2)N1CCCCC1 (stereo unspecified) | 0.316 µM | – | – |
| O=C(c1c2c(nn1-c1ccc(F)cc1)CCC(NCc1ccc(F)cc1)C2)N1CCCCC1 (stereo unspecified) | – | – | Stability [4]: 25%; Therm solubility [5]: 110 µM; Ki ([3]; read-out: Ki): > 10 µM; Selectivity ratio (Homo sapiens): > 500 |
| NC(=O)c1ccc(-n2nc3c(c2C(=O)N2CCCCC2)CC(NCCc2ccccc2)CC3)cc1 (stereo unspecified) | 0.631 µM | – | – |
| CCCn1nc(C(=O)N2CCCCC2)c2c1CCC(NCCc1ccc(O)cc1)C2 (stereo unspecified) | – | 0.251 µM | – |
| c1ccc(OCc2cc(OC[C@@H]3CCCN3)no2)cc1 | – | – | Ki [6]: 0.0041 µM; Ki [1]: 1.31 µM |
| O=C(c1nn(-c2ccccc2)c2c1CC(NCCc1cccc(O)c1)CC2)N1CCCCC1 (stereo unspecified) | 0.2 µM | – | – |
| O=C(c1c2c(nn1-c1ccccc1)CCC(NCc1ccccc1)C2)N1CCCCC1 (stereo unspecified) | 0.0398 µM | 0.126 µM | – |
| O=C(c1nn(-c2ccccc2)c2c1CC(NCCc1ccc(F)cc1)CC2)N1CCCCC1 (stereo unspecified) | 0.126 µM | 0.1 µM | – |
| O=C(c1c2c(nn1-c1ccccc1)CCC(NCCc1ccc3c(c1)OCO3)C2)N1CCCCC1 (stereo unspecified) | 0.0631 µM | 0.0316 µM | Stability [4]: 24%; Therm solubility [5]: 655 µM |
| O=C(c1c2c(nn1-c1ccccc1)CCC(NCCc1ccc(C(F)(F)F)cc1)C2)N1CCCCC1 (stereo unspecified) | 0.2 µM | – | – |
| Cc1nc(-c2ccc(Cl)cc2)nc(OCCCN2CCCCC2)c1Cl | – | – | Ki [6]: 0.0011 µM; Ki [1]: 1.43 µM |
| CCCn1nc(C(=O)N(C)C)c2c1CCC(NCCc1ccc3c(c1)OCO3)C2 (stereo unspecified) | 0.501 µM | 0.398 µM | – |
| CCCn1nc(C(=O)N(C)C)c2c1CCC(NCc1ccc(F)cc1)C2 (stereo unspecified) | – | 2 µM | Stability [4]: 21%; Therm solubility [5]: 1780 µM |
| O=C(c1c2c(nn1-c1ccccc1)CCC(NCc1ccc(F)cc1)C2)N1CCCCC1 (stereo unspecified) | 0.0316 µM | 0.158 µM | Stability [4]: 7%; Therm solubility [5]: 508 µM |
| O=C(c1nn(-c2ccccc2)c2c1CC(NCc1ccccc1)CC2)N1CCCCC1 (stereo unspecified) | 0.631 µM | 0.501 µM | Stability [4]: 0.3%; Therm solubility [5]: 1570 µM |
| Clc1ccc(Cn2cc(NCCN3CCOCC3)nn2)cc1Cl | – | – | Ki [1]: > 10 µM |
| O=C(c1c2c(nn1-c1ccc(F)cc1)CCC(NCCc1ccncc1)C2)N1CCCCC1 (stereo unspecified) | 0.1 µM | – | Stability [4]: 21% |
| O=C(c1c2c(nn1-c1ccc(O)cc1)CCC(NCCc1ccccc1)C2)N1CCCCC1 (stereo unspecified) | 0.316 µM | 0.251 µM | – |
| CCCn1nc(C(=O)N(C)C)c2c1CCC(NCCc1ccc(C(F)(F)F)cc1)C2 (stereo unspecified) | 2.51 µM | 0.631 µM | – |
